Measurements collected from several papers.
Protocols differ between the studies behind these lines.
Sialidase-3: Sialidase-3 (Homo sapiens, UniProt Q9UQ49)
Oprm1: Mu-type opioid receptor (Oprm1, Rattus norvegicus, UniProt P33535)
Prolyl endopeptidase: Prolyl endopeptidase (Mus musculus, UniProt Q9QUR6)
ENO1: ENO1 (Candida albicans, UniProt P30575)

The IC50 of `CCCCNC(=O)N[C@H]1[C@H]([C@H](O)[C@H](O)CO)OC(C(=O)O)=C[C@@H]1O` is reported as greater than 500 µM (Sialidase-3; enzyme activity, inhibitor).
With `C/C=C1/CN2CC[C@]34C(=C(C(=O)OC)[C@H]1C[C@H]23)Nc1ccc(Br)cc14` the Ki was 0.658 µM (Oprm1; ligand displacement, radioligand; cell membranes).
For `COc1cc2c(cc1OC)CN(CCc1ccc(NC(=O)c3cccc4c(=O)c5cccc(OC)c5[nH]c34)cc1)CC2`, the Ki was greater than 10 µM (D(4) dopamine receptor (DRD4, Homo sapiens, UniProt P21917); cell-free assay).
`CC(C)(C)CC(=O)N[C@H]1[C@H]([C@H](O)[C@H](O)CO)OC(C(=O)O)=C[C@@H]1O` has an IC50 of greater than 500 µM (Sialidase-3; enzyme activity, inhibitor).
With `C/C=C1/CN2CC[C@]34C(=C(C(=O)OC)[C@H]1C[C@H]23)Nc1ccc(I)cc14` the Ki was 0.388 µM (Oprm1; ligand displacement, radioligand; cell membranes).
For `COc1c2c(cc3c1-c1c(cc4c(c1OC)OCO4)C[C@H](C)[C@H](C)C3)OCO2`, the IC50 was greater than 100 µM (Prolyl endopeptidase; enzyme activity, inhibitor, fluorescence).
With `O=C1CCCN1CP(=O)(O)O` the IC50 was greater than 50 µM (ENO1; enzyme activity, inhibitor, absorbance).
With `CN1C(=O)CN=C(c2ccccc2F)c2cc([N+](=O)[O-])ccc21` the IC50 was 1.6 µM (Aldo-keto reductase family 1 member C2 (AKR1C2, Homo sapiens, UniProt P52895); enzyme activity, inhibitor).
With `O=Nc1c(O)[nH]c(=O)[nH]c1=O` the IC50 was greater than 50 µM (ENO1; enzyme activity, inhibitor, absorbance).
For `C=CCc1ccc(O)c(-c2cc(CC=C)ccc2O)c1`, the IC50 was greater than 100 µM (Prolyl endopeptidase; enzyme activity, inhibitor, fluorescence).
